Reference: ChEMBL document CHEMBL1128227, “Cosalane analogues with enhanced potencies as inhibitors of HIV-1 protease and integrase” (J Med Chem, 1995)
In brackets after ≈: the same amount, converted by molar mass.

What was measured:
[1] = biological target: Human immunodeficiency virus type 1 protease (Human immunodeficiency virus 1, UniProt Q72874); experiment: Inhibition of HIV -1 protease
Summary of the method: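 Purified HIV-1 protease with the peptide substrate Ala-Ser-Glu-Asn-Tyr-Pro-Ile-Val-Glu-amide. Cleavage quantified by reverse-phase HPLC. Compounds tested as ammonium salts. Values are means of at least two experiments.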

[2] = test system: HEL; experiment: Antiviral activity against HEL cells by measuring minimum cytotoxic concentration that causes a microscopically detectable alteration of normal cell morphology after 2 day of treatment.; type: functional; details: Homo sapiens, 48 h
[3] = test system: CCRF-CEM; experiment: Cytotoxical effect against CEM cell lines was determined by reduction of cellular viability; type: functional; details: Homo sapiens
Summary of the method: (§1)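 Compounds tested as ammonium salts. Cytotoxicity in CEM-SS, MT-4 or PBL cultures taken from the reduction in cellular viability. Values are means of at least two separate experiments.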

[4] = test system: HeLa; experiment: Antiviral activity was determined against Respiratory syncytial virus(strain Long) in HeLa cells by measuring concentration required to reduce virus induced cytopathogenicity by 50%.; type: functional, cell-based; details: Homo sapiens
Summary of the method: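 RSV cytopathicity in HeLa cells. Compound added immediately after virus infection and left in the culture. Virus-induced cytopathogenicity scored at day 5 post-infection. IC50 in μg/mL.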

[5] = test system: MDCK; experiment: Antiviral activity was determined against Influenza virus B(strain Singapore) MDCK cells by measuring concentration required to reduce virus induced cytopathogenicity by 50%.; type: functional, cell-based; details: Canis lupus familiaris
Summary of the method: (§2)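 Tested in MDCK cells, with compound applied right after infection and left on. Cytopathic effect of influenza A (Ishikawa) or B (Singapore) was read at day 5 pi. IC50 is the concentration halving cytopathogenicity, in µg/mL.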

[6] = test system: MT4; experiment: Viral cytopathicity against HIV -I (HTLV-IIIb) strain determined in MT-4 cells; type: functional, cell-based; details: Homo sapiens
[7] = test system: HeLa; experiment: Antiviral activity against HeLa cells by measuring minimum cytotoxic concentration that causes a microscopically detectable alteration of normal cell morphology after 2 day of treatment.; type: functional; details: Homo sapiens, 48 h
[8] = test system: MDCK; experiment: Antiviral activity against MDCK cells by measuring minimum cytotoxic concentration that causes a microscopically detectable alteration of normal cell morphology after 2 day of treatment.; type: functional; details: Canis lupus familiaris, 48 h
[9] = test system: HEL; experiment: Antiviral activity was determined against (Herpes simplex virus -2) by concentration required to reduce virus induced cytopathogenicity by 50%.; type: functional, cell-based; details: Homo sapiens
[10] = test system: Vero; experiment: Antiviral activity was determined against Tacaribe virus in Vero cells by measuring concentration required to reduce virus induced cytopathogenicity by 50%.; type: functional, cell-based; details: Chlorocebus sabaeus
[11] = test system: MT4; experiment: Cytotoxical effect against MT-4 cell lines was determined by reduction of cellular viability; type: functional; details: Homo sapiens; summary of the method: as §1
[12] = test system: HEL; experiment: Antiviral activity was determined against Vaccinia virus in HEL cells by measuring concentration required to reduce virus induced cytopathogenicity by 50%.; type: functional, cell-based; details: Homo sapiens
[13] = test system: MOLT-4; experiment: Giant cell formation between HIV-1 (HTLV-IIIB) infected HUT-78 cells and uninfected MOLT-4(clone-8)cells; type: functional, cell-based; details: Homo sapiens
Summary of the method: (§3)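 Syncytium assay: HUT-78 cells persistently infected with HIV-1 (HTLV-IIIB) or HIV-2 (LAV-2ROD) were co-cultured with uninfected MOLT-4 (clone 8) cells, and giant-cell formation was scored. Compounds tested as ammonium salts. Values are means of at least two experiments.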

[14] = species on record: Homo sapiens; experiment: Cytotoxical effect against PBL cell lines was determined by reduction of cellular viability; type: functional; summary of the method: as §1
[15] = test system: HEL; experiment: Antiviral activity was determined against Herpes simplex virus -1 TK-/TK+ in HEL cells by measuring concentration required to reduce virus induced cytopathogenicity by 50%.; type: functional, cell-based; details: Homo sapiens
[16] = biological target: Human immunodeficiency virus type 1 integrase (Human immunodeficiency virus 1, UniProt Q7ZJM1); experiment: Inhibition of HIV -1 Integrase
Summary of the method: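 Purified HIV-1 integrase. 3'-processing and strand-transfer (integration) activities were measured with synthetic double-stranded oligonucleotides mimicking viral DNA ends. Compounds tested as ammonium salts. Values are means of at least two experiments.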

[17] = species on record: Homo sapiens; experiment: Inhibition of p24 production in Peripheral blood lymphocytes; type: functional, organism-based
Summary of the method: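 Phytohemagglutinin-stimulated peripheral blood lymphocytes infected with HIV-1 WUJO. Read-out is virion-associated p24 production. Compounds tested as ammonium salts. Values are means of at least two experiments.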

[18] = test system: HEL; experiment: Antiviral activity was determined against Herpes simplex virus -1 TK- in HEL cells by measuring concentration required to reduce virus induced cytopathogenicity by 50%.; type: functional, cell-based; details: Homo sapiens
[19] = test system: HEL; experiment: Antiviral activity was determined against Human cytomegalovirus (strain Davis) in HEL cells by measuring concentration required to reduce virus induced cytopathogenicity by 50%.; type: functional, cell-based
[20] = test system: HEL; experiment: Antiviral activity was determined against Herpes simplex virus -1 in HEL cells by measuring concentration required to reduce virus induced cytopathogenicity by 50%.; type: functional, cell-based; details: Homo sapiens
[21] = test system: MOLT-4; experiment: Giant cell formation between HIV-2 (LAV-2 rod) infected HUT-78 cells and uninfected MOLT-4(clone-8)cells; type: functional, cell-based; details: Homo sapiens; summary of the method: as §3
[22] = test system: HEL; experiment: Antiviral activity was determined against Vesicular stomatitis virus in HEL cells by measuring concentration required to reduce virus induced cytopathogenicity by 50%.; type: functional, cell-based; details: Homo sapiens
[23] = test system: MDCK; experiment: Antiviral activity was determined against Influenza virus A(strain Ishikawa) in MDCK cells by measuring concentration required to reduce virus induced cytopathogenicity by 50%.; type: functional, cell-based; details: Canis lupus familiaris; summary of the method: as §2
[24] = test system: Vero; experiment: Antiviral activity was determined against Junin virus in Vero cells by measuring concentration required to reduce virus induced cytopathogenicity by 50%.; type: functional, cell-based; details: Chlorocebus sabaeus
[25] = test system: Vero; experiment: Antiviral activity against Vero cells by measuring minimum cytotoxic concentration that causes a microscopically detectable alteration of normal cell morphology after 2 day of treatment.; type: functional; details: Chlorocebus sabaeus, 48 h
[26] = test system: MT4; experiment: Viral cytopathicity against HIV -2 (LAV-2 rod)strain determined in MT-4 cells; type: functional, cell-based; details: Homo sapiens

Sequence of Human immunodeficiency virus type 1 integrase (Q7ZJM1 whole entry): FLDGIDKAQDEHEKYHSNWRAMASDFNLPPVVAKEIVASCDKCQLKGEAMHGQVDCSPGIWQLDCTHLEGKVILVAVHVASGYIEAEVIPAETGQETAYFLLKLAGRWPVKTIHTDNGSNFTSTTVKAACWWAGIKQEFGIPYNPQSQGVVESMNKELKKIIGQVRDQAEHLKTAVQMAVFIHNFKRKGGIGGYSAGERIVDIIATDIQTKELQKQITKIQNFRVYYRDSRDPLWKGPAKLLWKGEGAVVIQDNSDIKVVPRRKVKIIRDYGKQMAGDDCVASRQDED

For O=C(O)c1cc(C(=CCC23CC4CC(CC(C4)C2)C3)c2cc(Cl)c(O)c(C(=O)O)c2)cc(Cl)c1O, the IC50 [1] was 0.37 µM, the MCC [2] was 50 µg/mL and the CC50 [3] was 105 µM. For the same molecule, the IC50 [4] was 4 µg/mL (≈ 7.73 µM), the IC50 [5] was > 4 µg/mL and the IC50 [6] was > 40 µM. For the same molecule, the MCC [7] was 20 µg/mL, the MCC [8] was 4 µg/mL and the IC50 [9] was > 20 µg/mL. The IC50 [10] was > 20 µg/mL, the CC50 [11] was > 40 µM and the IC50 [12] was > 5 µg/mL. The IC50 [13] was > 40 µM, the CC50 [14] was 185 µM and the IC50 [15] was > 5 µg/mL. For the same molecule, the IC50 [16] was 7 µM, the IC50 [17] was 148 µM and the IC50 [18] was > 5 µg/mL. For the same molecule, the IC50 [19] was 11 µg/mL (≈ 21.3 µM), the IC50 [20] was > 5 µg/mL and the IC50 [21] was > 40 µM. For the same molecule, the IC50 [22] was > 5 µg/mL, the IC50 [23] was > 4 µg/mL and the IC50 [24] was > 20 µg/mL. The MCC [25] was 50 µg/mL.

With CC(CCC=C(c1cc(Cl)c(O)c(C(=O)O)c1)c1cc(Cl)c(O)c(C(=O)O)c1)[C@H]1CC[C@H]2[C@@H]3CC[C@@H]4CCCC[C@]4(C)[C@H]3CC[C@]12C (stereo partly specified) the IC50 [1] was 1.5 µM, the MCC [2] was 50 µg/mL and the CC50 [3] was 69.5 µM. For the same molecule, the IC50 [4] was 4 µg/mL (≈ 5.85 µM), the IC50 [5] was > 20 µg/mL and the IC50 [6] was 27.2 µM. For the same molecule, the MCC [7] was 100 µg/mL, the MCC [8] was 20 µg/mL and the IC50 [9] was > 20 µg/mL. For the same molecule, the IC50 [10] was > 5 µg/mL, the CC50 [11] was 31.4 µM and the IC50 [12] was 13 µg/mL (≈ 19 µM). For the same molecule, the IC50 [13] was 24 µM, the CC50 [14] was 135 µM and the IC50 [15] was > 20 µg/mL. The IC50 [16] was 2.2 µM, the IC50 [17] was 39 µM and the IC50 [18] was > 20 µg/mL. For the same molecule, the IC50 [19] was > 20 µg/mL, the IC50 [20] was > 20 µg/mL and the IC50 [21] was 40 µM. For the same molecule, the IC50 [22] was > 20 µg/mL, the IC50 [23] was > 12 µg/mL and the IC50 [26] was > 31.3 µM. For the same molecule, the IC50 [24] was > 5 µg/mL and the MCC [25] was 20 µg/mL.

With CC(C)CCCC(C)[C@H]1CC[C@H]2[C@@H]3CCC4C[C@@H](CCC=C(c5cc(Cl)c(O)c(C(=O)O)c5)c5cc(Cl)c(O)c(C(=O)O)c5)CC[C@]4(C)[C@H]3CC[C@]12C (stereo partly specified) the IC50 [1] was 1.5 µM, the MCC [2] was > 100 µg/mL and the CC50 [3] was > 200 µM. The IC50 [6] was 1.8 µM, the IC50 [9] was 7.4 µg/mL (≈ 9.64 µM) and the CC50 [11] was > 125 µM. The IC50 [12] was > 20 µg/mL, the IC50 [13] was 25 µM and the CC50 [14] was 67 µM. For the same molecule, the IC50 [15] was 20 µg/mL (≈ 26 µM), the IC50 [16] was 25 µM and the IC50 [17] was 33 µM. For the same molecule, the IC50 [18] was > 20 µg/mL, the IC50 [19] was 2.7 µg/mL (≈ 3.52 µM) and the IC50 [20] was 10 µg/mL (≈ 13 µM). It also gave an IC50 [21] of 25 µM, an IC50 [22] of 10 µg/mL (≈ 13 µM) and an IC50 [26] of 4 µM.

With CC(C)CCCC(C)[C@H]1CC[C@H]2[C@@H]3CCC4CC(=C(c5cc(Cl)c(O)c(C(=O)O)c5)c5cc(Cl)c(O)c(C(=O)O)c5)CC[C@]4(C)[C@H]3CC[C@]12C (stereo partly specified) the IC50 [1] was 0.35 µM, the MCC [2] was > 50 µg/mL and the CC50 [3] was > 200 µM. For the same molecule, the IC50 [4] was 20 µg/mL (≈ 27.6 µM), the IC50 [5] was > 200 µg/mL and the IC50 [6] was 2.5 µM. The MCC [7] was 100 µg/mL, the MCC [8] was > 200 µg/mL and the IC50 [9] was 12 µg/mL (≈ 16.5 µM). The IC50 [10] was 20 µg/mL (≈ 27.6 µM), the CC50 [11] was 36.7 µM and the IC50 [12] was > 20 µg/mL. The IC50 [13] was 24 µM, the CC50 [14] was 78 µM and the IC50 [15] was > 20 µg/mL. The IC50 [16] was > 100 µM, the IC50 [17] was 59.3 µM and the IC50 [18] was > 20 µg/mL. The IC50 [19] was 2.35 µg/mL (≈ 3.24 µM), the IC50 [20] was > 20 µg/mL and the IC50 [21] was 24 µM. For the same molecule, the IC50 [22] was > 20 µg/mL, the IC50 [23] was 14 µg/mL (≈ 19.3 µM) and the IC50 [26] was 6 µM. For the same molecule, the IC50 [24] was 16 µg/mL (≈ 22 µM) and the MCC [25] was 200 µg/mL.

CC(CCC=C(c1cc(Cl)c(O)c(C(=O)O)c1)c1cc(Cl)c(O)c(C(=O)O)c1)[C@H]1CC[C@H]2[C@@H]3CC[C@@H]4CC(F)(F)CC[C@]4(C)[C@H]3CC[C@]12C (stereo partly specified) was tested, and the IC50 [1] was 0.39 µM, the MCC [2] was 50 µg/mL and the CC50 [3] was 38.5 µM. The IC50 [4] was 4 µg/mL (≈ 5.56 µM), the IC50 [5] was > 12 µg/mL and the IC50 [6] was 27.7 µM. For the same molecule, the MCC [7] was 20 µg/mL, the MCC [8] was 12 µg/mL and the IC50 [9] was > 20 µg/mL. The IC50 [10] was > 5 µg/mL, the CC50 [11] was 34 µM and the IC50 [12] was 20 µg/mL (≈ 27.8 µM). For the same molecule, the IC50 [13] was 8 µM, the CC50 [14] was 69.5 µM and the IC50 [15] was > 20 µg/mL. The IC50 [16] was 2.2 µM, the IC50 [17] was 24 µM and the IC50 [18] was > 20 µg/mL. The IC50 [19] was 11 µg/mL (≈ 15.3 µM), the IC50 [20] was 20 µg/mL (≈ 27.8 µM) and the IC50 [21] was 24 µM. The IC50 [22] was > 20 µg/mL, the IC50 [23] was > 12 µg/mL and the IC50 [26] was 3.5 µM. The IC50 [24] was > 5 µg/mL and the MCC [25] was 20 µg/mL.
